From ChEMBL document CHEMBL1127799, “Derivatives of a novel cyclopeptolide. 1. Synthesis, antifungal activity, and structure-activity relationships” (1994)
In brackets after ≈: the same amount, converted by molar mass. Blank lines part the entries; values can stand above or below the molecule they belong to.

Legend:
Type in all cases: functional
[1] = test system: Candida albicans; assay: Tested for minimum inhibitory concentration against Candida albicans 124 at pH of 4.5.
Procedure, shortened: (§1)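 Broth microdilution in malt extract broth, initial pH 4.5 or 6.5, with 1×10^3 CFU per 0.2 mL well of thawed stored cultures. Compound stocks were made in 5% DMSO/0.2% Tween 80 and diluted to final 0.05–100 μg/mL. Plates were incubated 48 h at 30 °C and read macroscopically. MIC was the lowest concentration with no detectable growth. Vehicle-only wells served as controls.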

[2] = test system: Pichia kudriavzevii; assay: Tested for minimum inhibitory concentration against Candida krusei 132 at pH of 4.5.; procedure, shortened: as §1
[3] = test system: Meyerozyma guilliermondii; assay: Tested for minimum inhibitory concentration against Candida guilliermondii 80 at pH of 4.5.; procedure, shortened: as §1
[4] = test system: Meyerozyma guilliermondii; assay: Tested for minimum inhibitory concentration against Candida guilliermondii 80 at pH of 6.5.; procedure, shortened: as §1
[5] = test system: Candida albicans; assay: Tested for minimum inhibitory concentration against Candida albicans 124 at pH of 6.5.; procedure, shortened: as §1
[6] = test system: Candida tropicalis; assay: Tested for minimum inhibitory concentration against Candida tropicalis 43 at pH of 6.5.; procedure, shortened: as §1
[7] = test system: Candida tropicalis; assay: Tested for minimum inhibitory concentration against Candida tropicalis 43 at pH of 4.5.; procedure, shortened: as §1
[8] = test system: Pichia kudriavzevii; assay: Tested for minimum inhibitory concentration against Candida krusei 132 at pH of 6.5.; procedure, shortened: as §1
[9] = test system: Pichia kudriavzevii; assay: Tested for minimum inhibitory concentration against Candida krusei 132 (C.k) at pH of 4.5.; procedure, shortened: as §1
[10] = test system: Meyerozyma guilliermondii; assay: Tested for minimum inhibitory concentration against Candida guilliermondii 80 (C.g) at pH of 6.5.; procedure, shortened: as §1
[11] = test system: Candida tropicalis; assay: Tested for minimum inhibitory concentration against Candida tropicalis 43 (C.t) at pH of 4.5.; procedure, shortened: as §1
[12] = test system: Meyerozyma guilliermondii; assay: Tested for minimum inhibitory concentration against Candida guilliermondii 80 (C.g) at pH of 4.5.; procedure, shortened: as §1
[13] = test system: Candida tropicalis; assay: Tested for minimum inhibitory concentration against Candida tropicalis 43 (C.t) at pH of 6.5.; procedure, shortened: as §1
[14] = test system: Pichia kudriavzevii; assay: Tested for minimum inhibitory concentration against Candida krusei 132 (C.k) at pH of 6.5.; procedure, shortened: as §1
[15] = test system: Candida albicans; assay: Tested for minimum inhibitory concentration against Candida albicans 124 (Candida albicans) at pH of 4.5.; procedure, shortened: as §1
[16] = test system: Candida albicans; assay: tested for minimum inhibitory concentration against Candida albicans 124 (Candida albicans) at pH of 6.5.; procedure, shortened: as §1
[17] = test system: Meyerozyma guilliermondii; assay: Tested for minimum inhibitory concentration against Candida guilliermondii 80 (C.g) at pH 6.5.
Procedure, shortened: (§2)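 Broth microdilution in malt extract broth, initial pH 6.5, 1×10^3 CFU per 0.2 mL well, from liquid-nitrogen-stored Sabouraud cultures. Compound from 0.08% stock in 5% DMSO/0.2% Tween 80, final 0.05–100 μg/mL. Visual reading after 48 h at 30 °C. MIC = lowest concentration with no detectable growth. Vehicle-only negative controls.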

[18] = species on record: Mus musculus; assay: Tested for efficacy of compound in experimental systemic candidosis (mouse) after oral treatment at dosage of 8 *200 mg kg e-1
Procedure, shortened: (§3)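 Systemic candidiasis: female NMRI mice (18–20 g), 10 per group, infected by intravenous injection of 10⁶ CFU C. albicans no. 124 via lateral tail vein. Oral dosing twice daily on 4 consecutive days, starting 2 h before inoculation. Efficacy taken as survival rate up to day 9 after infection.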

[19] = test system: Candida albicans; assay: Tested for minimum inhibitory concentration against Candida albicans 26 (Candida albicans) at pH 6.5.; procedure, shortened: as §2
[20] = species on record: Rattus norvegicus; assay: Tested for efficacy of compound in experimental vaginal candidosis (rat) after tropical treatment at dosage of 9x 0.1% drug concentration
Procedure, shortened: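 Female Wistar rats (~150 g, hormonally conditioned, 10 per group) infected intravaginally with 3.5×10^4 CFU C. albicans no. 124 in 50 μL broth. Intravaginal gel, 0.2 mL, from 2 h post-inoculation, twice daily for 4 days (nine applications). Swabs plated one day after last treatment on Sabouraud's glucose agar with streptomycin, 48 h at 37 °C. Cure = no reisolation.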

[21] = species on record: Rattus norvegicus; assay: Tested for efficacy of compound in experimental vaginal candidosis (rat) after oral treatment at dosage of 2x 150 mg kg e-1
Procedure, shortened: (§4)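 Hormonally conditioned female Wistar rats (~150 g), 10 per group, given intravaginal C. albicans no. 124, 3.5×10^4 CFU in 50 μL Sabouraud's glucose broth. Oral dosing twice, 2 h before and 18 h after infection. Vaginal swabs plated on Sabouraud's glucose agar with streptomycin (0.1 mg/mL), 48 h at 37 °C. Cured when C. albicans not reisolated.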

[22] = test system: Candida albicans; assay: Tested for minimum inhibitory concentration against Candida albicans 124 (Candida albicans) at pH 6.5.; procedure, shortened: as §2
[23] = test system: Candida albicans; assay: Tested for minimum subinhibitory concentration against Candida albicans 9 (Candida albicans) at pH 6.5.
Procedure, shortened: (§5)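 Malt extract broth microdilution, initial pH 6.5, inoculum 1×10^3 CFU per 0.2 mL well. Compound diluted from 0.08% stock (5% DMSO/0.2% Tween 80) to final 0.05–100 μg/mL. Macroscopic reading after 48 h, 30 °C. MSIC = lowest concentration giving visible growth inhibition in at least two of three triplicates. Vehicle-only negative controls.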

[24] = test system: Pichia kudriavzevii; assay: Tested for minimum subinhibitory concentration against Candida krusei 132 (C.k) at pH 6.5.; procedure, shortened: as §5
[25] = species on record: Rattus norvegicus; assay: Tested for efficacy of compound in experimental vaginal candidosis (rat) after oral treatment at dosage of 2x 300 mg kg e-1; procedure, shortened: as §4
[26] = test system: Candida albicans; assay: Tested for minimum subinhibitory concentration against Candida albicans 4 (Candida albicans) at pH 6.5.; procedure, shortened: as §5
[27] = test system: Candida tropicalis; assay: Tested for minimum inhibitory concentration against Candida tropicalis 43 (C.t) at pH 6.5.; procedure, shortened: as §2
[28] = species on record: Mus musculus; assay: Tested for efficacy of compound in experimental vaginal candidosis (mouse) after oral treatment at dosage of 4 x150 mg kg e-1
Procedure, shortened: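 Vaginal candidiasis in hormonally conditioned female NMRI mice (18–20 g), 10 per group, inoculated intravaginally with 50 μL Sabouraud's glucose broth containing 3.5×10^4 CFU C. albicans no. 124. Dosed four times per gavage, 2 h before and 2, 18 and 24 h after infection. Vaginal swabs plated on Sabouraud's glucose agar with streptomycin (0.1 mg/mL), 48 h at 37 °C. Cure = failed reisolation.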

[29] = test system: Candida albicans; assay: Tested for minimum subinhibitory concentration against Candida albicans 3 (Candida albicans) at pH 6.5.; procedure, shortened: as §5
[30] = test system: Candida albicans; assay: Tested for minimum inhibitory concentration against Candida albicans 9 (Candida albicans) at pH 6.5.; procedure, shortened: as §2
[31] = test system: Candida albicans; assay: Tested for minimum subinhibitory concentration against Candida albicans 90 (Candida albicans) at pH 6.5.; procedure, shortened: as §5
[32] = test system: Meyerozyma guilliermondii; assay: Tested for minimum subinhibitory concentration against Candida guilliermondii 80 (C.g) at pH 6.5.; procedure, shortened: as §5
[33] = test system: Candida albicans; assay: Tested for minimum subinhibitory concentration against Candida albicans 124 (Candida albicans) at pH 6.5.; procedure, shortened: as §5
[34] = test system: Candida albicans; assay: Tested for minimum inhibitory concentration against Candida albicans 4 (Candida albicans) at pH 6.5.; procedure, shortened: as §2
[35] = test system: Candida albicans; assay: Tested for minimum inhibitory concentration against Candida albicans 88 (Candida albicans) at pH 6.5.; procedure, shortened: as §2
[36] = test system: Candida albicans; assay: Tested for minimum inhibitory concentration against Candida albicans 3 (Candida albicans) at pH 6.5.; procedure, shortened: as §2
[37] = test system: Candida albicans; assay: Tested for minimum subinhibitory concentration against Candida albicans 88 (Candida albicans) at pH 6.5.; procedure, shortened: as §5
[38] = species on record: Mus musculus; assay: Tested for efficacy of compound in experimental systemic candidosis (mouse) after oral treatment at dosage of 8 *100 mg kg e-1; procedure, shortened: as §3
[39] = test system: Candida albicans; assay: Tested for minimum inhibitory concentration against Candida albicans 90 (Candida albicans) at pH 6.5.; procedure, shortened: as §2
[40] = test system: Pichia kudriavzevii; assay: Tested for minimum inhibitory concentration against Candida krusei 132 (C.k) at pH 6.5.; procedure, shortened: as §2
[41] = test system: Candida albicans; assay: Tested for minimum subinhibitory concentration against Candida albicans 26 (Candida albicans) at pH 6.5.; procedure, shortened: as §5
[42] = test system: Candida tropicalis; assay: Tested for minimum subinhibitory concentration against Candida tropicalis 43 (C.t) at pH 6.5.; procedure, shortened: as §5
[43] = test system: Candida albicans; assay: Tested for minimum inhibitory concentration against Candida albicans 124 (Candida albicans) at pH of 6.5.; procedure, shortened: as §1

MIC [1]: > 100 µg/mL | MIC [2]: > 100 µg/mL | MIC [3]: > 100 µg/mL | MIC [4]: > 100 µg/mL | MIC [5]: > 100 µg/mL | MIC [6]: > 100 µg/mL | MIC [7]: > 100 µg/mL | MIC [8]: > 100 µg/mL
SMILES: CC[C@@H](C)[C@H]1C(=O)NCC(=O)N(C)[C@@H](C(C)C)C(=O)N[C@@H](Cc2ccc(OC/C=C(\C)CCC=C(C)C)cc2)C(=O)O[C@H](C)C(=O)N2CCCC[C@H]2C(=O)N(C)[C@@H](C(C)C)C(=O)N[C@@H](C(C)C)C(=O)N(C)[C@@H](CC(=O)O)C(=O)N(C)[C@@H]([C@@H](C)CC)C(=O)N1C

MIC [9]: > 100 µg/mL | MIC [10]: > 100 µg/mL | MIC [11]: > 100 µg/mL | MIC [12]: > 100 µg/mL | MIC [13]: > 100 µg/mL | MIC [14]: > 100 µg/mL | MIC [15]: > 100 µg/mL | MIC [16]: > 100 µg/mL
SMILES: C=CCOC(=O)C[C@H]1C(=O)N(C)[C@@H]([C@@H](C)CC)C(=O)N(C)[C@@H]([C@H](C)CC)C(=O)NCC(=O)N(C)[C@@H](C(C)C)C(=O)N[C@@H](Cc2ccc(OCC=C)cc2)C(=O)O[C@H](C)C(=O)N2CCCC[C@H]2C(=O)N(C)[C@@H](C(C)C)C(=O)N[C@@H](C(C)C)C(=O)N1C

MIC [43]: 100 µg/mL (≈ 85.4 µM) | MIC [9]: > 100 µg/mL | MIC [10]: > 100 µg/mL | MIC [11]: 25 µg/mL (≈ 21.4 µM) | MIC [12]: 25 µg/mL (≈ 21.4 µM) | MIC [13]: > 100 µg/mL | MIC [14]: > 100 µg/mL | MIC [15]: 12.5 µg/mL (≈ 10.7 µM)
SMILES: CC[C@@H](C)[C@H]1C(=O)NCC(=O)N(C)[C@@H](C(C)C)C(=O)N[C@@H](Cc2ccc(OCC(=O)O)cc2)C(=O)O[C@H](C)C(=O)N2CCCC[C@H]2C(=O)N(C)[C@@H](C(C)C)C(=O)N[C@@H](C(C)C)C(=O)N(C)[C@@H](CC(=O)O)C(=O)N(C)[C@@H]([C@@H](C)CC)C(=O)N1C

Continued, molecule first:

SMILES: CC(=O)N1CCN(c2ccc(OC[C@H]3CO[C@](Cn4ccnc4)(c4ccc(Cl)cc4Cl)O3)cc2)CC1 [KETOCONAZOLE]
MIC [17]: > 100 µg/mL | Efficacy [18]: 100% | MIC [19]: > 100 µg/mL | Efficacy [20]: 73% | Efficacy [21]: 100% | MIC [22]: > 100 µg/mL | MSIC [23]: <0.05 µg/mL | MSIC [24]: 0.78 µg/mL | Efficacy [25]: 100% | MSIC [26]: <0.05 µg/mL | MIC [27]: > 100 µg/mL | Efficacy [28]: 100% | MSIC [29]: 0.19 µg/mL | MIC [30]: 100 µg/mL (≈ 188 µM) | MSIC [31]: 0.39 µg/mL | MSIC [32]: 0.19 µg/mL | MSIC [33]: 0.19 µg/mL | MIC [34]: > 100 µg/mL | MIC [35]: > 100 µg/mL | MIC [36]: 100 µg/mL (≈ 188 µM) | MSIC [37]: <0.05 µg/mL | Efficacy [38]: 100% | MIC [39]: > 100 µg/mL | MIC [40]: > 100 µg/mL | MSIC [41]: <0.05 µg/mL | MSIC [42]: 6.25 µg/mL

SMILES: CC[C@@H](C)[C@H]1C(=O)NCC(=O)N(C)[C@@H](C(C)C)C(=O)N[C@@H](CC(=O)O)C(=O)O[C@H](C)C(=O)N2CCCC[C@H]2C(=O)N(C)[C@@H](C(C)C)C(=O)N[C@@H](C(C)C)C(=O)N(C)[C@@H](CC(=O)O)C(=O)N(C)[C@@H]([C@@H](C)CC)C(=O)N1C
MIC [43]: > 100 µg/mL | MIC [9]: > 100 µg/mL | MIC [10]: > 100 µg/mL | MIC [11]: > 100 µg/mL | MIC [12]: > 100 µg/mL | MIC [13]: > 100 µg/mL | MIC [14]: > 100 µg/mL | MIC [15]: 100 µg/mL (≈ 94 µM)
